Assay results: ChEMBL document CHEMBL3608222, “Discovery and structure-guided optimization of tert-butyl 6-(phenoxymethyl)-3-(trifluoromethyl)benzoates as liver X receptor agonists” (Bioorg Med Chem Lett, 2015)
pEC50, pKi: −log10 of the molar value. Active and inactive are the calls of the source. No cut-off for these calls is given here.

Columns and labels:
[1] = biological target: Retinoic acid receptor RXR-alpha/oxysterols receptor LXR-beta (Homo sapiens, UniProt P55055); experiment: Binding affinity to His-LXRbeta/FLAG-RXRalpha (unknown origin) by FITC-labeled T0901317 based fluorescence polarization assay; format: protein-complex assay
[2] = biological target: Retinoic acid receptor RXR-alpha/oxysterols receptor LXR-alpha (Homo sapiens, UniProt Q13133); experiment: Binding affinity to His-LXRalpha/FLAG-RXRalpha (unknown origin) by FITC-labeled T0901317 based fluorescence polarization assay; format: protein-complex assay
Mus musculus [3] = experiment: Toxicity in C57Bl/6 mouse assessed as effect on plasma triglyceride levels at 1 mg/kg, po dosed daily for 7 days; format: organism-based; conditions: in vivo, 168 h
Procedure, shortened: (§1)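 C57Bl/6 mice dosed daily by oral gavage at 1 mg/kg for 7 days, n = 5/group. Liver FAS and SCD-1 mRNA and plasma TG were then measured. Groups compared with vehicle by Dunnett's test, p <0.05.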

Cynomolgus monkey [4] = experiment: Increase in ABCA1 mRNA expression in cynomolgus monkey blood at 0.1 to 10 mg/kg, po dosed daily for 14 days measured on day 1; format: functional, organism-based; conditions: Macaca fascicularis
Procedure, shortened: (§2)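 Cynomolgus monkeys dosed daily by oral gavage at 0, 0.1, 0.3, 1, 3 or 10 mg/kg for 14 days, n = 6/group. Blood ABCA1 mRNA was measured on Day 1 and Day 14; plasma triglyceride was measured after single and repeated dosing. Mean + SE.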

[5] = biological target: T1, Oxysterols receptor LXR-beta (Homo sapiens) (UniProt P55055); experiment: Agonist activity at human LXRbeta expressed in African green monkey kidney CV1 cells co-expressing pTAL-LXRE including LXR response element incubated for 20 hrs by luciferase reporter gene assay relative to T0901317; format: cell-based; conditions: CV-1
T1 sequence (whole entry): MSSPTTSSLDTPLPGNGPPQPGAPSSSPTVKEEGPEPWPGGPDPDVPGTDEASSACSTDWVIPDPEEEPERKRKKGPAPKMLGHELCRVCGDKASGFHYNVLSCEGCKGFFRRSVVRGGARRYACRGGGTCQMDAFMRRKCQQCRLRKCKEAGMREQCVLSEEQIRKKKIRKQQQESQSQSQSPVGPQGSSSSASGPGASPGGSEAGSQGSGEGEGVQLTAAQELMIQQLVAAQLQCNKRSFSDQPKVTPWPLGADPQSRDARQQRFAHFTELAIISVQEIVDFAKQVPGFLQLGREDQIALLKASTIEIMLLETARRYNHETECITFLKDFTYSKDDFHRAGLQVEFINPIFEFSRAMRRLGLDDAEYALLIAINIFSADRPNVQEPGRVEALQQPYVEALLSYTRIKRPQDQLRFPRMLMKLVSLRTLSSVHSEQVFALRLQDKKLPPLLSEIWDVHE
Procedure, shortened: (§3)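 CV-1 cells grown in DMEM with 10% charcoal/dextran-treated FBS at 37 °C, seeded 20 h before transfection. Cells were lipofected with pcDNA-hLXRa or pcDNA-hLXRb plus the pTAL-LXRE luciferase reporter. After 3 h, medium was added, then compound in DMSO. Incubation about 20 h before luciferase luminescence read-out.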

Cynomolgus monkey [6] = experiment: Toxicity in cynomolgus monkey assessed as effect on plasma triglyceride levels at 0.1 to 10 mg/kg, po administered as single dose; format: organism-based, Macaca fascicularis; conditions: in vivo; procedure, shortened: as §2
[7] = Cmax in mouse at 10 mg/kg, po; format: ADME, organism-based; parameters: dose 10 mg/kg, route oral; conditions: in vivo
Procedure, shortened: (§4)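 Mice given a single oral dose of 10 mg/kg. Plasma concentration measured in µg/ml as Cmax and at 6 h.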

Mus musculus [8] = experiment: Effect on SCD1 mRNA expression in C57Bl/6 mouse liver at 1 mg/kg, po dosed daily for 7 days; format: functional, organism-based; procedure, shortened: as §1
Cynomolgus monkey [9] = experiment: Increase in ABCA1 mRNA expression in cynomolgus monkey blood at 0.1 to 10 mg/kg, po dosed daily for 14 days measured on day 14; format: functional, organism-based; conditions: Macaca fascicularis; procedure, shortened: as §2
[10] = biological target: T2, Oxysterols receptor LXR-beta (Homo sapiens, UniProt P55055); experiment: Agonist activity at human LXRbeta expressed in African green monkey kidney CV1 cells co-expressing pTAL-LXRE including LXR response element incubated for 20 hrs by luciferase reporter gene assay; format: cell-based, CV-1; procedure, shortened: as §3
T2 sequence (P55055 whole entry): T1 sequence (whole entry)

[11] = Plasma concentration in mouse at 10 mg/kg, po measured at 6 hrs; format: ADME, organism-based; procedure, shortened: as §4
[12] = biological target: T3, Oxysterols receptor LXR-alpha (Homo sapiens, UniProt Q13133); experiment: Agonist activity at human LXRalpha expressed in African green monkey kidney CV1 cells co-expressing pTAL-LXRE including LXR response element incubated for 20 hrs by luciferase reporter gene assay; format: cell-based, CV-1
T3 sequence (Q13133 whole entry): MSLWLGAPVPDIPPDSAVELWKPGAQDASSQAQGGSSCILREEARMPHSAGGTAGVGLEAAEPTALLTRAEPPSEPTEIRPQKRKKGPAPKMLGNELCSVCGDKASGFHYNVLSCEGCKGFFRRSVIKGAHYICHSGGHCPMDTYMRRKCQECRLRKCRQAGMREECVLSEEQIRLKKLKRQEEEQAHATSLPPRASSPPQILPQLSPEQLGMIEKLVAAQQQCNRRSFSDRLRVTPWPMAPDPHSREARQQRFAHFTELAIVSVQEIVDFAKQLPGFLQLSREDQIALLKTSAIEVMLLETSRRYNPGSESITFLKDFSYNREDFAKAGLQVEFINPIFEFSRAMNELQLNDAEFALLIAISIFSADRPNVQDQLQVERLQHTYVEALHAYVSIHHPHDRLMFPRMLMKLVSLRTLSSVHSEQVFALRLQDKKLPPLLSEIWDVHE

Mus musculus [13] = experiment: Effect on FAS mRNA expression in C57Bl/6 mouse liver at 1 mg/kg, po dosed daily for 7 days; format: functional, organism-based; procedure, shortened: as §1
[14] = biological target: T4, Oxysterols receptor LXR-alpha (Homo sapiens) (UniProt Q13133); experiment: Agonist activity at human LXRalpha expressed in African green monkey kidney CV1 cells co-expressing pTAL-LXRE including LXR response element incubated for 20 hrs by luciferase reporter gene assay relative to T0901317; format: cell-based; conditions: CV-1; procedure, shortened: as §3
T4 sequence (whole entry): T3 sequence (Q13133 whole entry)

RAW264.7 [15] = experiment: […] of cholesterol efflux in mouse RAW264.7 cells at 0.1 using [4-14C]-cholesterol incubated for 24 hrs by scintillation counting method relative to T0901317; format: functional
Procedure, shortened: (§5)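 RAW264.7 cells were labeled 2 days with 0.2 µCi/ml [4-14C]-cholesterol in DMEM/1% FBS and washed with 0.2% BSA/PBS. Medium with or without 10 µg/ml apoAI was added, with compound (final 0.01–1 µM) or DMSO, for about 24 h. Medium and cell radioactivity were counted. ApoAI-dependent efflux % = efflux(+apoAI) minus mean efflux(−apoAI); % efficacy is given at the stated concentration.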

Cynomolgus monkey [16] = experiment: Toxicity in cynomolgus monkey assessed as effect on plasma triglyceride levels at 0.1 to 10 mg/kg, po dosed daily for 14 days; format: organism-based, Macaca fascicularis; conditions: in vivo, 336 h; procedure, shortened: as §2
RAW264.7 [17] = experiment: […] of cholesterol efflux in mouse RAW264.7 cells at 1 uM using [4-14C]-cholesterol incubated for 24 hrs by scintillation counting method relative to T0901317; format: functional; procedure, shortened: as §5

Sequence of Retinoic acid receptor RXR-alpha/oxysterols receptor LXR-beta (P19793 whole entry, one chain of several): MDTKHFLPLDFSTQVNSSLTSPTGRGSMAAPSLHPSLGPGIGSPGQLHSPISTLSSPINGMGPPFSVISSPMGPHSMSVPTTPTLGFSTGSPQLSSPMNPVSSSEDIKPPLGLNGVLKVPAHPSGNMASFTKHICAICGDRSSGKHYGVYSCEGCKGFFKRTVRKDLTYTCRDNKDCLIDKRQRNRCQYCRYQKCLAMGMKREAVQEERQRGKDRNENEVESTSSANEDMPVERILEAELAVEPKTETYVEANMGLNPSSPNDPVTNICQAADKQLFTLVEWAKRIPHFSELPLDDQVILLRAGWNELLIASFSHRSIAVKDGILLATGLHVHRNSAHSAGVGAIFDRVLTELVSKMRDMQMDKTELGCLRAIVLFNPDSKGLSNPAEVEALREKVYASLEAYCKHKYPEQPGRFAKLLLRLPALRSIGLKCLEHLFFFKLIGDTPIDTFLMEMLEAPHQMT
Sequence of Retinoic acid receptor RXR-alpha/oxysterols receptor LXR-alpha (P19793 whole entry, one chain of several): as above

pKi [1]	pKi [2]	Efficacy [5] [%]	pEC50 [10]	pEC50 [12]	Efficacy [14] [%]	Structure (SMILES)	also measured
6.44	5.29	–	–	–	–	CC(C)(C)OC(=O)c1cc(C(F)(F)F)ccc1COc1ccc(-c2cccc(CC(=O)O)c2)cc1	–
< 5.00	< 5.00	–	–	–	–	CC(C)(C)OC(=O)c1cc(C(F)(F)F)ccc1COc1ccc(-c2ccc(C(=O)O)cc2)cc1	–
6.18	5.40	–	–	–	–	CN(C(=O)CCC(=O)O)c1ccc(OCc2ccc(C(F)(F)F)cc2C(=O)OC(C)(C)C)cc1	–
6.20	–	–	–	–	–	CC(C)(C)OC(=O)c1cc(C(F)(F)F)ccc1COc1ccc(CCCCC(=O)O)cc1	–
–	–	51	6.80	6.29	79	CC(C)(C)OC(=O)c1c(COc2ccc(-c3ccc(CC(=O)O)cc3)cc2)ccc(C(F)(F)F)c1O	Activity (Mus musculus [3]): Non-toxic; Activity (Cynomolgus monkey [4]): Dose-dependent effect; Activity (Cynomolgus monkey [6]): Non-toxic; Cmax [7]: 8900 ng/mL; Activity (Mus musculus [8]): inactive; Activity (Cynomolgus monkey [9]): Dose-dependent effect; concentration at 6 h [11]: 5300 ng/mL; Activity (Mus musculus [13]): inactive; Efficacy (RAW264.7 [15]): 57%; Activity (Cynomolgus monkey [16]): Non-toxic; Efficacy (RAW264.7 [17]): 69%
6.74	6.06	28	6.68	6.51	27	CC(=O)N(C)c1ccc(OCc2ccc(C(F)(F)F)cc2C(=O)OC(C)(C)C)cc1	Cmax [7]: 1700 ng/mL; concentration at 6 h [11]: 1000 ng/mL
–	–	27	6.28	5.89	39	CC(C)(C)OC(=O)c1c(COc2ccc(-c3cccc(CC(=O)O)c3)cc2)ccc(C(F)(F)F)c1O	Efficacy (RAW264.7 [15]): 3%; Efficacy (RAW264.7 [17]): 58%
6.59	6.00	–	–	–	–	CC(C)(C)OC(=O)c1cc(C(F)(F)F)ccc1COc1ccc(-c2ccc(CC(=O)O)cc2)cc1	–
6.77	6.57	76	6.59	6.55	89	CC(=O)N(C)c1ccc(OCc2ccc(C(F)(F)F)c(O)c2C(=O)OC(C)(C)C)cc1	Cmax [7]: 1000 ng/mL; concentration at 6 h [11]: 670 ng/mL
5.47	5.20	–	–	–	–	CC(C)(C)OC(=O)c1cc(C(F)(F)F)ccc1COc1ccc(-c2cccc(C(=O)O)c2)cc1	–
5.31	–	–	–	–	–	CC(C)(C)OC(=O)c1cc(C(F)(F)F)ccc1COc1ccc(CCCC(=O)O)cc1	–
5.92	5.07	–	–	–	–	CC(C)(C)OC(=O)c1cc(C(F)(F)F)ccc1COc1ccc(CCCCCC(=O)O)cc1	–
